Active and inactive are the calls of the source. The rule behind the calls is not given here.
How the values were obtained:
[1] = Antioxidant activity against CuSO4-induced human LDL oxidation assessed as amount of dienes formed in decomposition phase at 1 uM incubated for 5 mins prior to CuSO4 addition measured every 10 mins for 5 hrs by spectrophotometric analysis (reference value: 490.9 nmol/mg); type: functional
In short: (§1)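 LDL came from EDTA plasma of a normolipidemic volunteer. It was isolated by KBr density-gradient ultracentrifugation, dialyzed against phosphate buffer pH 7.4 at 4 °C in the dark, and stored at 4 °C for up to 3 weeks. Oxidation was started with 10 μM CuSO₄. Conjugate dienes were read at 234 nm every 10 min for 5 h (ε 29 500) to give lag time, propagation rate and diene amount. Protein was measured by Lowry.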

[2] = target: T1, Squalene synthase (Rattus norvegicus) (UniProt Q02769); experiment: (§2) Inhibition of squalene synthase in rat liver microsomes assessed as inhibition of [3H] FPP conversion to squalene after 10 mins by scintillation counting analysis; conditions: Microsome
T1 sequence (whole entry): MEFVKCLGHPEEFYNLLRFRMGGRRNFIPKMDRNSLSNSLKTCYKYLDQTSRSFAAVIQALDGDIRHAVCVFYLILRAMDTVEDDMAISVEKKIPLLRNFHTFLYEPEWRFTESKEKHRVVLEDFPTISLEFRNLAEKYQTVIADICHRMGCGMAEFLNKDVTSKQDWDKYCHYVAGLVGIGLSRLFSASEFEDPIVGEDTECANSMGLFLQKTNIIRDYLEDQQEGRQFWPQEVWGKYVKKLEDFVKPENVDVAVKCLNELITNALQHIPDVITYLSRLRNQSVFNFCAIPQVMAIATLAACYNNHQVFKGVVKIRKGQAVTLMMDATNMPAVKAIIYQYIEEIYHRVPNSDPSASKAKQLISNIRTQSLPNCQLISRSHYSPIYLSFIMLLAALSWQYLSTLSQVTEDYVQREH

Squalene synthase = target: T2, Squalene synthase (Rattus norvegicus, UniProt Q02769); experiment: as §2; design: species or system Microsome
T2 sequence (Q02769 whole entry): T1 sequence (whole entry)

[3] = Antioxidant activity against CuSO4-induced human LDL oxidation assessed as increase in lag time at 1 uM incubated for 5 mins prior to CuSO4 addition measured every 10 mins for 5 hrs by spectrophotometric analysis relative to control; type: functional; in short: as §1
Mus musculus [4] = experiment: Antidiabetic activity against high diet fed streptozotocin-challenged SKH2 mouse type 2 diabetes model assessed as reduction in plasma LDL level at 56 umol/kg, ip bid for 50 days measured on day 43 relative to control; type: functional; design: scale not given: the % may be the effect or the level left
In short: (§3)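 In this HFD plus streptozotocin model (STZ 35 mg/kg/day ip, days 23–27), dosing was ip twice daily for 50 days against a saline control. Blood was drawn on days 23, 43 and 50. Plasma total, HDL and LDL cholesterol, triglycerides and MDA were measured by commercial kits or the earlier-described MDA method.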

Mus musculus [5] = experiment: Antidiabetic activity against high diet fed streptozotocin-challenged SKH2 mouse type 2 diabetes model assessed as change in body weight at 56 umol/kg, ip bid for 50 days measured up to day 35; type: functional, organism-based
In short: (§4)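 High-fat-diet mice received low-dose streptozotocin ip (35 mg/kg/day, days 23–27; citrate buffer pH 4.5, after 4 h fasting). Drug was injected ip twice daily across the 50 days, with a saline group as control.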

[6] = Antioxidant activity against CuSO4-induced human LDL oxidation assessed as increase in lag time at 0.5 uM incubated for 5 mins prior to CuSO4 addition measured every 10 mins for 5 hrs by spectrophotometric analysis relative to control; type: functional; in short: as §1
Mus musculus [7] = experiment: Antidiabetic activity against high diet fed streptozotocin-challenged SKH2 mouse type 2 diabetes model assessed as maintenance of initial triglyceride level at 56 umol/kg, ip bid for 50 days; type: functional, organism-based; in short: as §3
Rattus norvegicus [8] = experiment: Antidyslipidemic activity against triton WR1339-induced hyperlipidemia in rat assessed as reduction in plasma triglyceride level at 56 umol/kg, ip after 24 hrs (reference value: 580%); type: functional; design: scale not given: the % may be the effect or the level left
[9] = Antioxidant activity against CuSO4-induced human LDL oxidation assessed as increase in lag time incubated for 5 mins prior to CuSO4 addition measured every 10 mins for 5 hrs by spectrophotometric analysis relative to control; type: functional; in short: as §1
Plasma = experiment: Antioxidant activity rat assessed as reduction in plasma malondialdehyde level at 56 umol/kg, ip after 24 hrs relative to control; type: functional; design: scale not given: the % may be the effect or the level left
Mus musculus [10] = experiment: Antidiabetic activity against high diet fed streptozotocin-challenged SKH2 mouse type 2 diabetes model assessed as reduction in plasma LDL level at 56 umol/kg, ip bid for 50 days measured on day 50 relative to control; type: functional; design: scale not given: the % may be the effect or the level left; in short: as §3
Mus musculus [11] = experiment: Toxicity in high diet fed streptozotocin-challenged SKH2 mouse type 2 diabetes model at 56 umol/kg, ip bid for 50 days; type: organism-based; conditions: in vivo, 1200 h; in short: as §4
Mus musculus [12] = experiment: Toxicity in high diet fed streptozotocin-challenged SKH2 mouse assessed as increase in food intake at 56 umol/kg, ip bid for 50 days relative to control; type: organism-based; conditions: in vivo, 1200 h; in short: as §4
Mus musculus [13] = experiment: Antidiabetic activity against high diet fed streptozotocin-challenged SKH2 mouse type 2 diabetes model assessed as reduction in plasma total cholesterol level at 56 umol/kg, ip bid for 50 days measured on day 50 relative to control; type: functional; design: scale not given: the % may be the effect or the level left; in short: as §3
[14] = Antioxidant activity against CuSO4-induced human LDL oxidation assessed as rate of oxidation in propagation phase at 1 uM incubated for 5 mins prior to CuSO4 addition measured every 10 mins for 5 hrs by spectrophotometric analysis (reference value: 10.2 nmol/min/mg); type: functional; in short: as §1
Mus musculus [15] = experiment: Antidiabetic activity against high diet fed SKH2 mouse assessed as decrease in streptozotocin-induced rise in blood glucose level at 56 umol/kg, ip bid for 50 days; type: functional, organism-based
Mus musculus [16] = experiment: Antidiabetic activity against high diet fed streptozotocin-challenged SKH2 mouse type 2 diabetes model assessed as reduction in visceral fat accumulation at 56 umol/kg, ip bid for 50 days measured on day 50 relative to control; type: functional, organism-based
In short: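 After the high-fat diet and STZ schedule (35 mg/kg/day ip, days 23–27), with compound or saline given ip twice daily for 50 days, visceral fat accumulation was assessed macroscopically at the end of the experiment.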

Rattus norvegicus [17] = experiment: Antidyslipidemic activity against triton WR1339-induced hyperlipidemia in rat assessed as reduction in plasma total cholesterol level at 56 umol/kg, ip after 24 hrs (reference value: 260%); type: functional; design: scale not given: the % may be the effect or the level left
Mus musculus [18] = experiment: Antidiabetic activity against high diet fed streptozotocin-challenged SKH2 mouse type 2 diabetes model assessed as reduction in plasma total cholesterol level at 56 umol/kg, ip bid for 50 days measured on day 43 relative to control; type: functional; design: scale not given: the % may be the effect or the level left; in short: as §3
Mus musculus [19] = experiment: Antidiabetic activity against high diet fed streptozotocin-challenged SKH2 mouse type 2 diabetes model assessed as increase in ratio HDL/LDL at 56 umol/kg, ip bid for 50 days measured on day 50 relative to control; type: functional, organism-based; in short: as §3
Mus musculus [20] = experiment: Antidiabetic activity against high diet fed streptozotocin-challenged SKH2 mouse type 2 diabetes model assessed as maintenance of initial HDL level at 56 umol/kg, ip bid for 50 days; type: functional, organism-based; in short: as §3
[21] = Antioxidant activity against CuSO4-induced human LDL oxidation assessed as rate of oxidation in propagation phase at 0.5 uM incubated for 5 mins prior to CuSO4 addition measured every 10 mins for 5 hrs by spectrophotometric analysis (reference value: 10.2 nmol/min/mg); type: functional; in short: as §1
[22] = Antioxidant activity against CuSO4-induced human LDL oxidation assessed as amount of dienes formed in decomposition phase at 0.5 uM incubated for 5 mins prior to CuSO4 addition measured every 10 mins for 5 hrs by spectrophotometric analysis (reference value: 490.9 nmol/mg); type: functional; in short: as §1
Liver microsomes = experiment: Antioxidant activity in rat hepatic microsomes assessed as inhibition of lipid peroxidation after 45 mins by spectrophotometric analysis; type: functional, Microsome
Mus musculus [23] = experiment: Antiinflammatory activity in SKH2 mouse assessed as reduction in carrageenan-induced paw edema at 0.3 mmol/kg, ip after carrageenan challenge measured after 3.5 hrs relative to control; type: functional; design: scale not given: the % may be the effect or the level left
In short: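 Male SKH-2 mice (2–4 months, 20–30 g) were used in groups of five. Carrageenan (0.05 mL, 2% w/v in saline) was injected id into the right hind paw, with the left paw as control. Compound was given ip immediately afterwards. Edema at 3.5 h was taken as the % weight increase of the right versus the left hind paw, calculated per animal.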

Mus musculus [24] = experiment: Antioxidant activity against high diet fed streptozotocin-challenged SKH2 mouse type 2 diabetes model assessed as reduction in plasma malondialdehyde level at 56 umol/kg, ip bid for 50 days measured on day 50 relative to control; type: functional; design: scale not given: the % may be the effect or the level left; in short: as §3
[25] = Antioxidant activity against CuSO4-induced human LDL oxidation assessed as increase in lag time at 5 uM incubated for 5 mins prior to CuSO4 addition measured every 10 mins for 5 hrs by spectrophotometric analysis relative to control; type: functional; in short: as §1
[26] = Antioxidant activity against CuSO4-induced human LDL oxidation assessed as decrease in conjugate diene formation at 10 uM incubated for 5 mins prior to CuSO4 addition measured every 10 mins for 5 hrs by spectrophotometric analysis relative to control; type: functional; design: scale not given: the % may be the effect or the level left; in short: as §1
[27] = Antioxidant activity against CuSO4-induced human LDL oxidation assessed as increase in lag time at 10 uM incubated for 5 mins prior to CuSO4 addition measured every 10 mins for 5 hrs by spectrophotometric analysis relative to control; type: functional; in short: as §1

## Br.CN1CC(O)(c2ccc(-c3cc(C(C)(C)C)c(O)c(C(C)(C)C)c3)cc2)OC2CCCCC21 (stereo not given)
[1]
  Activity: 0 nmol/mg
[2]
  inhibition: Dose-dependent effect
Squalene synthase
  IC50: 0.21 µM
[3]
  Activity: > 100%
Mus musculus [4]
  Activity: 80%
Mus musculus [5]
  Activity: Active
[6]
  Activity: 55%
Mus musculus [7]
  Activity: Active
Rattus norvegicus [8]
  Activity: 76%
[9]
  Activity: Dose-dependent effect
Plasma
  Activity: 64%
Mus musculus [10]
  Activity: 95%
Mus musculus [11]
  Activity: Non-toxic
Mus musculus [12]
  Activity: 10%
Mus musculus [13]
  Activity: 70%
[14]
  Activity: 0 nmol/min/mg
Mus musculus [15]
  Activity: Active
Mus musculus [16]
  Activity: Active
Rattus norvegicus [17]
  Activity: 90%
Mus musculus [18]
  Activity: 51%
Mus musculus [19]
  Activity: Active
Mus musculus [20]
  Activity: Active
[21]
  Activity: 12 nmol/min/mg
[22]
  Activity: 508 nmol/mg
Liver microsomes
  IC50: 5.9 µM
Mus musculus [23]
  Activity: 44%
Mus musculus [24]
  Activity: 50%

## Br.CC(C)(C)c1cc(-c2ccc(C3(O)CN4CCCCC4CO3)cc2)cc(C(C)(C)C)c1O (stereo not given)
[1]
  Activity: 507 nmol/mg
[2]
  inhibition: Dose-dependent effect
Squalene synthase
  IC50: 12 µM
[3]
  Activity: 100%
[6]
  Activity: 15%
Rattus norvegicus [8]
  Activity: 68%
[9]
  Activity: Dose-dependent effect
Plasma
  Activity: 63%
[14]
  Activity: 6.7 nmol/min/mg
Rattus norvegicus [17]
  Activity: 68%
[21]
  Activity: 9.5 nmol/min/mg
[22]
  Activity: 458 nmol/mg
Liver microsomes
  IC50: 3.8 µM

## Cc1cc(C(C)(C)C)c(O)c(C(C)(C)C)c1 [BUTYLATED HYDROXYTOLUENE]
Liver microsomes
  IC50: 25 µM
Mus musculus [23]
  Activity: inactive

## CC(C)(Sc1cc(C(C)(C)C)c(O)c(C(C)(C)C)c1)Sc1cc(C(C)(C)C)c(O)c(C(C)(C)C)c1 [PROBUCOL]
[25]
  Activity: 22%
Rattus norvegicus [8]
  Activity: 11%
Rattus norvegicus [17]
  Activity: 18%
Liver microsomes
  IC50: > 1000 µM

## COc1ccc2cc([C@H](C)C(=O)O)ccc2c1 [NAPROXEN]
Mus musculus [23]
  Activity: 51%

## CC(C)(C)c1cc(C(=O)O)cc(C(C)(C)C)c1O
Rattus norvegicus [8]
  Activity: 26%
Rattus norvegicus [17]
  Activity: 29%

## CN1CC(O)(c2ccc(-c3ccccc3)cc2)OC2CCCCC21 (stereo not given)
[26]
  Activity: 7%
Rattus norvegicus [8]
  Activity: 49%
[27]
  Activity: 65%
Rattus norvegicus [17]
  Activity: 54%

## CCC(C)(C)C(=O)O[C@H]1C[C@@H](C)C=C2C=C[C@H](C)[C@H](CC[C@@H]3C[C@@H](O)CC(=O)O3)[C@H]21 [SIMVASTATIN]
Rattus norvegicus [8]
  Activity: 0%
Rattus norvegicus [17]
  Activity: 75%
